How the values were obtained:
[1] = system: Mammalian orthoreovirus 1; experiment: Antiviral activity against Reovirus 1 infected in golden hamster BHK21 cells assessed as protection against virus-induced cytopathic effect after 3 to 4 days by MTT assay; format: functional, organism-based; conditions: Mammalian orthoreovirus 1, BHK-21
Method in brief: (§1)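 BHK-21 cells (MDBK for BVDV) seeded at 5×10^4 (BHK) or 3×10^4 (MDBK) cells/well and grown overnight to confluence. Infected at m.o.i. 0.01 in maintenance MEM-Earle with 0.5% inactivated FBS. Serial compound dilutions added 2 h later (final 100, 20, 4, 0.8 µM; DMSO ≤0.1%). Viability read by MTT after 3–4 days at 37 °C. EC50 obtained by linear regression against untreated controls; mean of three determinations.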

[2] = Cytotoxicity against golden hamster BHK21 cells assessed as decrease in cell viability after 72 hrs by MTT assay; format: cell-based, Mesocricetus auratus, BHK-21
Method in brief: (§2)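 Uninfected MDBK (6×10^5 cells/mL, 10% horse serum) or BHK (1×10^6 cells/mL, 10% FBS) cells in MEM-Earle with serial compound dilutions at 37 °C, 5% CO2, run in parallel with the antiviral assays. Viability read by MTT after 72 h. CC50 by linear regression; mean of three determinations.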

West Nile virus = experiment: Antiviral activity against West Nile virus clinical isolate infected in golden hamster BHK21 cells assessed as protection against virus-induced cytopathic effect after 3 to 4 days by MTT assay; format: functional, organism-based; conditions: BHK-21; method in brief: as §1
[3] = system: Bovine viral diarrhea virus 1; experiment: Antiviral activity against Bovine viral diarrhea virus NADL ATCC VR 534 infected in bovine MDBK cells assessed as protection against virus-induced cytopathic effect after 3 to 4 days by MTT assay; format: functional, organism-based, Bovine viral diarrhea virus 1-NADL; conditions: Bovine viral diarrhea virus isolates and strains, ATCC VR 534, MDBK; method in brief: as §1
[4] = Cytotoxicity against African green monkey Vero 76 cells assessed as decrease in cell viability after 48 to 96 hrs by MTT assay; format: cell-based; conditions: chlorocebus sabaeus
Method in brief: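 Vero 76 cells seeded at 5×10^5 cells/mL in D-MEM with 10% FBS and incubated with serial compound dilutions at 37 °C, 5% CO2. Viability read by MTT after 48–96 h. CC50 by linear regression versus untreated controls.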

dengue virus type 2 = experiment: Antiviral activity against Dengue virus type 2 clinical isolate infected in golden hamster BHK21 cells assessed as protection against virus-induced cytopathic effect after 3 to 4 days by MTT assay; format: functional, organism-based; conditions: BHK-21; method in brief: as §1
Human orthopneumovirus = experiment: Antiviral activity against Human respiratory syncytial virus A2 ATCC VR 1540 infected in African green monkey Vero 76 cells assessed as protection against virus-induced cytopathic effect after 5 days by crystal violet staining-based plaque reduction assay; format: functional, organism-based; conditions: ATCC VR 1540, Vero 76, 120 h
[5] = Cytotoxicity against bovine MDBK cells assessed as decrease in cell viability after 72 hrs by MTT assay; format: cell-based, Bos taurus; conditions: cattle; method in brief: as §2
[6] = system: Human immunodeficiency virus 1; experiment: Antiviral activity against HIV1 3B infected in human MT4 cells assessed as protection against virus-induced cytopathic effect after 4 days by MTT assay; format: functional, organism-based; conditions: Human immunodeficiency virus 1, 3B, MT4, 96 h
Method in brief: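 MT-4 cells (1×10^4/well) in RPMI with serial compound dilutions, infected with 100 CCID50 HIV-1 (m.o.i. 0.01). Viability read by MTT after 4 days at 37 °C. EC50 for 50% protection from cytopathicity obtained by linear regression versus untreated controls; mean of three determinations.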

[7] = Cytotoxicity against African green monkey Vero 76 cells assessed as decrease in cell viability after 5 days by MTT assay; format: cell-based; conditions: chlorocebus sabaeus
Yellow fever virus [8] = experiment: Potency index, ratio of azauridine EC50 to compound EC50 for Yellow fever virus 17D vaccine (Stamaril Pasteur J07B01); format: functional
Human alphaherpesvirus 1 = experiment: Antiviral activity against Human herpesvirus 1 KOS ATCC VR 1493 infected in African green monkey Vero 76 cells assessed as protection against virus-induced cytopathic effect after 3 days by crystal violet staining-based plaque reduction assay; format: functional, organism-based; conditions: Human alphaherpesvirus 1, KOS, Vero 76, 72 h
Vaccinia virus = experiment: Antiviral activity against Vaccinia virus Lister ATCC VR 1549 infected in African green monkey Vero 76 cells assessed as protection against virus-induced cytopathic effect after 3 days by crystal violet staining-based plaque reduction assay; format: functional, organism-based; conditions: Orthopoxvirus vaccinia, ATCC VR 1549, Vero 76, 72 h
[9] = Selectivity index, ratio of CC50 for golden hamster BHK21 cells to EC50 for Yellow fever virus 17D; format: toxicity; conditions: read-out: Ratio CC50/EC50
Method in brief: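 Selectivity index calculated as BHK-21 CC50 divided by YFV EC50, both from MTT assays.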

[10] = system: Vesicular stomatitis Indiana virus; experiment: Antiviral activity against Vesicular stomatitis virus Indiana ATCC VR 158 infected in African green monkey Vero 76 cells assessed as protection against virus-induced cytopathic effect after 2 days by crystal violet staining-based plaque reduction assay; format: functional, organism-based; conditions: ATCC VR 158, Vero 76, 48 h
[11] = Cytotoxicity against human MT4 cells assessed as decrease in cell viability after 96 hrs by MTT assay; format: cell-based
Method in brief: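 Exponentially growing MT-4 cells seeded at 1×10^5 cells/mL in RPMI-1640 with 10% FBS and incubated with serial compound dilutions at 37 °C, 5% CO2. Viability read by MTT after 96 h. CC50 by linear regression versus untreated controls.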

Yellow fever virus [12] = experiment: Antiviral activity against Yellow fever virus 17D vaccine (Stamaril Pasteur J07B01) infected in golden hamster BHK21 cells assessed as protection against virus-induced cytopathic effect after 3 to 4 days by MTT assay; format: functional, organism-based; conditions: BHK-21; method in brief: as §1
[13] = Antiviral activity against Human enterovirus B Faulkner ATCC VR 185 infected in African green monkey Vero 76 cells assessed as protection against virus-induced cytopathic effect after 3 days by crystal violet staining-based plaque reduction assay; format: functional, cell-based; conditions: Faulkner ATCC VR 185, Vero 76, 72 h
Enterovirus C = experiment: Antiviral activity against Enterovirus C Sabin […] infected in African green monkey Vero 76 cells assessed as protection against virus-induced cytopathic effect after 2 days by crystal violet staining-based plaque reduction assay; format: functional, organism-based; conditions: Vero 76, 48 h
[14] = Selectivity index, ratio of CC50 for bovine MDBK cells to EC50 for Bovine viral diarrhea virus NADL ATCC VR 534; format: toxicity; conditions: cattle, read-out: Ratio CC50/EC50
Method in brief: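 Selectivity index calculated as MDBK CC50 divided by BVDV EC50, both by MTT.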

[15] = Selectivity index, ratio of CC50 for African green monkey Vero 76 cells to EC50 for Human coxsackievirus B5 Faulkner; format: toxicity; conditions: read-out: Ratio CC50/EC50
Method in brief: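 Selectivity index calculated as Vero 76 CC50 (MTT) divided by CVB-5 plaque-reduction EC50.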

Row | Structure (SMILES) | EC50 [1] [µM] | CC50 at 72 h [2] [µM] | EC50 (West Nile virus) [µM] | EC50 [3] [µM] | CC50 [4] [µM] | EC50 (dengue virus type 2) [µM] | EC50 (Human orthopneumovirus) [µM] | CC50 at 72 h [5] [µM] | EC50 [6] [µM] | CC50 at 120 h [7] [µM] | Ratio EC50 (Yellow fever virus [8]) | EC50 (Human alphaherpesvirus 1) [µM] | EC50 (Vaccinia virus) [µM] | selectivity ratio [9] | EC50 [10] [µM] | CC50 at 96 h [11] [µM] | EC50 (Yellow fever virus [12]) [µM] | EC50 [13] [µM] | EC50 (Enterovirus C) [µM] | further results
1 | Cc1ccccc1C1CC(c2ccc(Oc3ccccc3)cc2)=NN1c1ccc(S(N)(=O)=O)cc1 (centres undefined) | > 7 | 7 to 8 | > 8 | > 16 | 90 | > 8 | > 14 | 16 | 13 | 14 | 10 | > 90 | > 90 | 3.6 | > 90 | 36 | 2.2 | > 90 | > 90 | 
2 | NS(=O)(=O)c1ccc(N2N=C(c3ccc(OCc4ccccc4)cc3)CC2c2cccc(F)c2)cc1 (centres undefined) | > 9 | 9 to 11 | > 11 | 10 | 90 | > 11 | > 25 | 15 | > 65 | 25 | 10 | > 90 | > 90 | 5.5 | > 90 | 65 | 2 | 8.5 | > 90 | selectivity ratio [14]: 1.5; selectivity ratio [15]: 10.6
3 | Cc1cccc(C2CC(c3ccc(Oc4ccccc4)cc3)=NN2c2ccc(S(N)(=O)=O)cc2)c1 (centres undefined) | > 8 | 8 to 9 | > 9 | > 6 | 81 | > 9 | > 14 | 6 | > 35 | 14 | 10 | > 81 | > 81 | 5 | > 81 | 35 | 1.8 | > 81 | > 81 | 

Source: ChEMBL document CHEMBL4130485, “Inhibitors of Yellow Fever Virus replication based on 1,3,5-triphenyl-4,5-dihydropyrazole scaffold: Design, synthesis and antiviral evaluation” (Eur J Med Chem, 2017)
